Only some compounds are listed: those with a hit (about 3.8% of all), similar ones and a draw of the others.
T cell HTS – T cell immune modulators affecting CD8 T cell-vesicle binding; 2C CD8+ T cell-vesicle binding, flow cytometry; hits give low values; AID 2052; response (vesicle binding), % at 7 µM; 0.068% of 330,000 active;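 active = response, share of CD8 T cells binding vesicles, and their 90th percentile fluorescence all below set limits, cut at about 80% in these data, passing the limit was not always enough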;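 note: values below 100% mean blocked vesicle binding to the CD8+ T cells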
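Read-out – percent CD8+ FL2 mean versus row control · System – murine 2C transgenic CD8+ T lymphocytes · Times – 1.5 h cell–vesicle binding at 37 °C, then 20 min icy labelling · Control set – naked vesicles low, QL9 vesicles with vehicle high · Detection – cytometric PE anti-B7-1 and Alexa647 anti-CD8 signals after 1% paraformaldehyde fixation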
rCAG binder-1 – r(CAG) repeat RNA binding | TO-PRO-1 dye displacement fluorescence | inhibition, % at 3 µM | 1.3% of 370,000 active | AID 651821;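 active = inhibition above the plate cutoff, the mean of all test compounds on that plate plus 3 SD, cut at about 35% in these data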;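 note: 0% = DMSO alone and 100% = 100 µM mitoxantrone as full dye displacement; higher means more dye released from RNA so lower well fluorescence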
B2AR ag – human beta-2 adrenergic receptor agonism by FAP | response, % (test concentration not listed) | Am2.2-beta2AR cells, FAP receptor internalization, flow cytometry | 0.43% of 340,000 active | P07550;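 active = response above a set limit, near 3 SD of response in nonfluorescent compounds, cut at about 42% in these data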
Target sequence (P07550 whole entry, looked up): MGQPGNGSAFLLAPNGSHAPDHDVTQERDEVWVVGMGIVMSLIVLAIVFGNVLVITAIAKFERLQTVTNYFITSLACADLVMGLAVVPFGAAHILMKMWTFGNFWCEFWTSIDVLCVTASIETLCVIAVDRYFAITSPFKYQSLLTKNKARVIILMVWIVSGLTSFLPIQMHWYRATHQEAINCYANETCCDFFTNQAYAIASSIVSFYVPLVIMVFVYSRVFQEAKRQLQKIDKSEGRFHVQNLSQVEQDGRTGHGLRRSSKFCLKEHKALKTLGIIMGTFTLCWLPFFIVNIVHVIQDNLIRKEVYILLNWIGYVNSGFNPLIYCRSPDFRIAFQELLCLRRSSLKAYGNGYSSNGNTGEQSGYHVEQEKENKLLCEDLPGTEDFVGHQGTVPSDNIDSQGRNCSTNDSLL
Exocytosis inh – lytic granule exocytosis inhibition; TALL-104 LAMP-1 surface exposure, flow cytometry; cells stimulated with thapsigargin and PMA; inhibition, % at 10 µM; 0.66% of 360,000 active;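 active = inhibition above about 55%, limit read from the data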
MPTP block – blocks calcium-induced mitochondrial swelling; AID 602449; 1.4% of 360,000 active; isolated mouse mitochondria, Ca2+ swelling absorbance, 30 min; inhibition, % at 10 µM;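 active = inhibition of 50% or more, scaled per plate between neutral and stimulator controls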;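 note: 0% = DMSO wells given calcium and 100% = 1 mM EGTA wells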
V-ATPase pHluor – alters yeast V-ATPase proton transport; S. cerevisiae, pHLuorin cytosolic pH fluorescence; response, % at 10 µM; 0.37% of 350,000 active; AID 504577; in the data active = response mostly above about 7.3%, no sharp cut-off; inactive = mostly below about 5.4%; note: actives read high
rCAG binder conf – r(CAG) RNA repeat binding, confirmation | shares compounds with rCAG binder-1 | TO-PRO-1 dye displacement fluorescence | inhibition, % at 3 µM | 70% of 4,300 active | AID 652065;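 active = inhibition above a per-plate cutoff, the mean inhibition of sample wells plus 3 SD, cut at about 35% in these data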;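 note: loss of TO-PRO-1 fluorescence as compound displaces dye from 1x1 AA loop RNA; 0% = DMSO only wells and 100% = 100 µM mitoxantrone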
dCAG dye counter – DNA CAG dye complex inhibition counter-screen. inhibition, % at 3 µM. 94% of 4,300 active. shares compounds with rCAG binder-1. d(CAG) DNA oligo TO-PRO-1 dye displacement, fluorescence;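 active = inhibition above its plate's cutoff, the mean test-well inhibition plus 3 SD, cut at about 4.8% in these data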;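 note: 0% = DNA dye mix with DMSO and 100% = 100 µM mitoxantrone; hits displace the dye from DNA and so lower well fluorescence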
dCAG dye DR – DNA CAG dye complex inhibition, dose response counter-screen. DNA CAG/GTC duplex TO-PRO-1 dye displacement fluorescence. shares compounds with rCAG binder-1. 20% of 250 active. AID 686960. IC50, µM; in the data active = IC50 below about 10 µM
dCAG TOPRO ctr – inhibits DNA CAG/GTC TO-PRO-1 complex, rCAG binder counter-screen; d(CAG) DNA duplex TO-PRO-1 dye displacement, fluorescence; IC50, µM; 80% of 30 active; shares compounds with rCAG binder-1
rCAG binder-2 – r(CAG) repeat RNA binding, TO-PRO-1 displacement; shares compounds with rCAG binder-1; r(CAG) RNA TO-PRO-1 dye displacement, fluorescence; IC50, µM; 100% of 30 active
The depositor's hits bear a star; x = no result given. Unless noted, the rule behind the calls is not given here.

SMILES	T cell HTS	rCAG binder-1	B2AR ag	Exocytosis inh	MPTP block	V-ATPase pHluor	rCAG binder conf	dCAG dye counter	others
CN1C(=O)C(=Cc2ccc(Sc3ccccc3)o2)C(=O)N(C)C1=S	350	54*	9	12	4	2	58*	21*
Cc1cccc(N2C(=O)NC(=O)/C(=C/c3ccc([N+](=O)[O-])o3)C2=O)c1	339	x	x	x	x	x	x	x
O=c1c2ccccc2[nH]c(=S)n1-c1cccc(C(F)(F)F)c1	x	6	x	0	-1	-4	x	x
O=C(c1cccnc1)N1Cc2ccccc2-n2nncc2C1	x	2	x	-2	-2	-1	x	x
O=C1NC(=O)N(Cc2ccc(F)cc2)C(=O)/C1=C\c1ccoc1	202	48*	7	30	-2	2	38*	11*
CN1C[C@H](O)[C@H]2C[C@@H]1c1ccccc1O2	x	0	x	x	x	x	x	x
C[C@@H]1CN([C@H](C)CO)C(=O)c2c(c3ccccc3n2C)-c2ccccc2CO[C@H]1CN(C)Cc1ccc2c(c1)OCCN2C	x	1	x	0	-2	0	x	x
CCCNC(=O)c1c(N)n(Cc2ccc3c(c2)OCO3)c2nc3ccccc3nc12	294	x	4	19	0	-1	x	x
Cc1ccc(/C=C2\C(=O)NC(=S)N(c3cccc(F)c3)C2=O)o1	178	45*	50*	-10	0	2	49*	20*
O=C(CN1C(=O)[C@@H](Cc2ccc(O)cc2)N=C(c2ccccc2)c2ccccc21)NC1CCCCC1	x	4	x	x	x	x	x	x
Cc1cc(C=C2C(=O)NC(=S)NC2=O)c(C)n1C1CCCC1	183	35*	8	-2	15	0	23	9.6*
CCOc1ccc(N2C(=O)/C(=C/c3ccc(C)o3)C(=O)NC2=S)cc1	162	36*	30	-7	-1	6	45*	17*
O=C1NC(=O)N(Cc2ccccc2)C(=O)/C1=C\C=C\c1ccco1	265	55*	67*	14	-1	0	15	6.5*
O=C(N/N=C/c1c(O)n(C2CC2)c(=S)[nH]c1=O)c1ccccc1O	310	38*	-13	0	-4	0	21	6.0*
CC(C)C[C@H]1N=C(c2ccccc2)c2ccccc2N(CC(=O)NC(C)(C)C)C1=O	x	2	x	x	x	x	x	x
O=C(N/N=C/c1c(O)n(-c2ccccc2)c(=S)[nH]c1=O)c1ccccc1	254	6	-11	-1	-22	-1	x	x
Cc1ccc(N2C(=O)NC(=O)/C(=C\C=C\c3ccco3)C2=O)cc1C	544	36*	60*	59*	-4	-6	10	6.2*
Cc1ccc(-n2c(=S)[nH]c3ccccc3c2=O)cc1F	x	36*	x	1	26	-6	34	8.9*
CC(=O)N1CCN(c2ccc([N+](=O)[O-])cc2C=C2C(=O)NC(=O)NC2=O)CC1	251	36*	0	2	0	-1	3	3
CN(C)CC(C(=O)Cc1ccccc1)c1ccccc1 (stereo unspecified)	x	0	16	4	0	0	x	x
CCOC(=O)CC[C@@H]1CC[C@]2(CCCN(Cc3cccnc3)C2)O1	x	1	x	x	x	x	x	x
C=CCN(CC#CCO)Cc1ccc(OC)cc1OC	x	2	x	x	x	x	x	x
O=C1CC(=O)N(Cc2ccccc2)C(=S)N1	194	72*	11	-9	0	3	10	4
O=C(/C=C/c1ccccc1)N1Cc2ccccc2-n2nncc2C1	x	1	x	-1	-1	-2	x	x
C/C(=N\NC(=O)c1ccccc1O)c1c(O)n(C2CCCCC2)c(=O)[nH]c1=O	956	83*	13	9	0	4	77*	34*	dCAG dye DR=3.1*;dCAG TOPRO ctr=2*;rCAG binder-2=0.82*
SMILES	T cell HTS	rCAG binder-1	B2AR ag	Exocytosis inh	MPTP block	V-ATPase pHluor	rCAG binder conf	dCAG dye counter	others
CN(C)C1C(=O)C(C(N)=O)=C(O)C2(O)C(=O)C3=C(O)c4c(O)cccc4C(C)(O)C3C(O)C12 (stereo unspecified)	670	73*	3	23	0	-4	23	9.1*
Cc1ccccc1-n1c(O)c(/C=N/NC(=O)c2ccccc2O)c(=O)[nH]c1=S	278	56*	6	-4	0	2	35*	9.0*
COc1ccc(OC)c(N2C(=O)NC(=O)/C(=C/c3ccc([N+](=O)[O-])s3)C2=O)c1	451	79*	-6	0	-1	125*	73*	38*
O=C1NC(=S)N(c2ccc(F)cc2)C(=O)/C1=C/c1ccco1	271	x	x	x	x	x	x	x
O=C1NC(=O)N(Cc2ccco2)C(=O)/C1=C/C=C/c1ccco1	182	50*	85*	9	0	-3	32	14*
O=C(O)CCC(=O)NCCC1=c2ccccc2=N/C1=C\c1c(O)n(Cc2ccc(F)cc2)c(=S)[nH]c1=O	841	35*	6	-3	3	0	37*	13*
Cc1cc(OCC(=O)NC(Cc2ccc(Cl)cc2)C(=O)O)c2c3c(c(=O)oc2c1)CCC3 (stereo unspecified)	287	54*	-22	13	2	2	54*	16*
CCC(C)(O)C(=O)OC1C(=O)OC2CC3C(C)=CC(O)C(O)C3(C)C3C4(O)OCC23C1C(C)C4O (stereo unspecified)	x	-4	x	7	0	x	x	x
O=c1[nH]c2ccccc2n1C1CCN(C(c2cc3ccccc3o2)c2nnnn2-c2ccc3c(c2)OCCO3)CC1 (stereo unspecified)	x	9	x	3	-1	x	x	x
O=C(NC(CCC(O)CO)P(=O)(Oc1ccccc1)Oc1ccccc1)OCc1ccccc1 (stereo unspecified)	x	-3	x	x	x	x	x	x
O=C1NCN(c2ccccc2)C12CCN(C(c1ccnc3ccccc13)c1nnnn1C1CCCC1)CC2 (stereo unspecified)	x	6	x	1	-2	x	x	x

Compound activity (PubChem BioAssay)
